For data set [1], the target named is T1, Nuclear receptor ROR-gamma (Homo sapiens, UniProt P51449).
T1 sequence (P51449 whole entry): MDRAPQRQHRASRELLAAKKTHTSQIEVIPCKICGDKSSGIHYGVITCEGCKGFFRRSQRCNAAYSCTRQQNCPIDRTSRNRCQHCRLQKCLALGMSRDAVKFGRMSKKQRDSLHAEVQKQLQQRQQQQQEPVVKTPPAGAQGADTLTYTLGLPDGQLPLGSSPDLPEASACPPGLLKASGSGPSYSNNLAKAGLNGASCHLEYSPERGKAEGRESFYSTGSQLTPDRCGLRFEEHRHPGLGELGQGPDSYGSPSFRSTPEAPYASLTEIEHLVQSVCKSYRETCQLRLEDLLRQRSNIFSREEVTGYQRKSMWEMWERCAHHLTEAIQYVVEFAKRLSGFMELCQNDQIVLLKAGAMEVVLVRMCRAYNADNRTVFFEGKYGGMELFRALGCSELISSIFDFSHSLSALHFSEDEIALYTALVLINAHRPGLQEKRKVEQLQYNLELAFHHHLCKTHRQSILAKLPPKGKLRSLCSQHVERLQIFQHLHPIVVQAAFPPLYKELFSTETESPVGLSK
Briefly: Inverse agonist activity at APC-labeled RORgammat LBD (unknown origin) assessed as inhibition of N-(2-chloro-6-fluorobenzyl)-N-((20-methoxy-[1,10-biphenyl]-4-yl)methyl)benzenesulfonamide -induced co-activator europium-labeled SRC1 peptide recruitment after 1 hr by LANCE-FRET assay. Conditions: for pIC50: read-out: IC50. A general note: In TR-FRET formats the signal depends on donor and acceptor labels being close together; call rule not given here.

Data set [2] is described as follows: Inhibition of mouse splenocytes-derived CD4+ Th17 cell differentiation assessed as reduction in IL-17 production at 0.3 uM by flow cytometry relative to control. The class given is functional. The essentials: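 CD4+ T cells were taken from mouse splenocytes by negative selection and skewed to Th17 over 4 days with anti-CD3 0.25 μg/mL, anti-CD28 1 μg/mL, anti-IFN-γ and anti-IL-4 2 μg/mL each, TGF-β 5 ng/mL and IL-6 20 ng/mL. Compound or DMSO was added on day 0. IL-17+ CD4+ cells were measured by intracellular staining and flow cytometry.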
Background: A flow cytometer gives signals particle by particle.

A short description of data set [3]: Intrinsic clearance in mouse liver microsomes. The class given is ADME, microsome.
In data set [4] the target is T2, Nuclear receptor ROR-gamma (Homo sapiens) (UniProt P51449).
T2 sequence (whole entry): T1 sequence (P51449 whole entry)
As to the kind of experiment: Agonist activity at APC-labeled RORgammat LBD (unknown origin) assessed as co-activator europium-labeled SRC1 peptide recruitment after 1 hr by LANCE-FRET assay relative to control.

pIC50: −log10 of the molar value.

For `CCn1c2ccccc2c2cc(C(=O)NCc3ccc(S(=O)(=O)NC)cc3)ccc21`, the pIC50 (in general, the negative decadic logarithm of the IC50, by convention in mol/L) in data set [1] is 6.50.
In the case of `CCn1c2ccc(F)cc2c2cc(C(=O)NCc3ccc(S(=O)(=O)CC)cc3)ccc21`, in data set [1], the pIC50 was 6.81. Moreover, in data set [2], the inhibition (as a rule, the change of the read-out against control, counted positive when it falls) at 0.3 µM stood at 45.9%. In addition, the CLint in data set [3] came to 0.348 mL/min/g.
On to `CCS(=O)(=O)c1ccc(CNC(=O)c2ccc3[nH]c4ccccc4c3c2)cc1`, for which the pIC50 in data set [1] is 5.27.
Take `CCn1c2c(c3cc(C(=O)NCc4ccc(S(=O)(=O)CC)cc4)ccc31)CCC2`: the pIC50 in data set [1] is 5.88.
Take `CCn1c2ccccc2c2cc(C(=O)NCc3ccc(S(=O)(=O)CC)cn3)ccc21`: the pIC50 in data set [1] was 5.91.
For the compound `CCn1c2c(c3cc(C(=O)NCc4ccc(S(=O)(=O)CC)cc4)ccc31)CCCC2`, the pIC50 in data set [1] is 6.37.
As for `CCn1c2ccc(C)cc2c2cc(C(=O)NCc3ccc(S(=O)(=O)CC)cc3)ccc21`, in data set [1], the pIC50 was 7.32. Moreover, the inhibition at 0.3 µM in data set [2] worked out at 43.6%. This compound came in with a CLint in data set [3] of 0.368 mL/min/g.
Take `CCn1c2ccccc2c2cc(NC(=O)Cc3ccc(S(=O)(=O)CC)cc3)ccc21`: the pIC50 in data set [1] is 6.77.
Regarding `CCCn1c2ccccc2c2cc(C(=O)NCc3ccc(S(=O)(=O)CC)cc3)ccc21`, in data set [1], the pIC50 was 6.86.
For `CCn1c2ccccc2c2cc(C(=O)NCC(C)NC(=O)Cc3ccc(S(=O)(=O)CC)cc3)ccc21` (centres undefined), the IC50 result in data set [1] was “Not Active”.
With `CCS(=O)(=O)c1ccc(CNC(=O)c2ccc3c(c2)c2ccccc2n3CC(C)C)cc1`, in data set [1], the pIC50 was 7.16.
Still for that read-out and setting: for `CCn1c2ccccc2c2cc(NC(=O)CNC(=O)Cc3ccc(S(=O)(=O)CC)cc3)ccc21` the value was 5.12.
As for `CCn1c2ccccc2c2cc(C(=O)NCc3ccc(S(=O)(=O)CC)cc3)ccc21`, the pIC50 in data set [1] was 6.78. In data set [2], the inhibition at 0.3 µM came to 40%. In addition, the CLint in data set [3] was 0.305 mL/min/g.
For the compound `CCS(=O)(=O)c1ccc(CNC(=O)c2ccc3c(c2)c2ccccc2n3CC2CCCCC2)cc1`, the pIC50 in data set [1] is 7.47. Moreover, the Emax – broadly, the size of the effect at its maximum, as opposed to the concentration needed – in data set [4] was 54%.
As for `CCn1c2ccc(C(=O)NCc3ccc(S(=O)(=O)CC)cc3)cc2c2ncccc21`, in data set [1], the pIC50 was 5.52.
With `CCn1ccc2cc(C(=O)NCc3ccc(S(=O)(=O)CC)cc3)ccc21`, the pIC50 in data set [1] is 5.29.
For `CCS(=O)(=O)c1ccc(CNC(=O)c2ccc3c(c2)c2ccccc2n3CC2CCC2)cc1`, in data set [1], the pIC50 is 7.26.
Consider `CCn1c(C)c(C)c2cc(C(=O)NCc3ccc(S(=O)(=O)CC)cc3)ccc21`, for which, in data set [1], the pIC50 was 6.04.
Regarding `CCCS(=O)(=O)c1ccc(CNC(=O)c2ccc3c(c2)c2ccccc2n3CC)cc1`, the pIC50 in data set [1] was 5.84.
`CCS(=O)(=O)c1ccc(CNC(=O)c2ccc3c(c2)c2ccccc2n3C(C)C)cc1`: the pIC50 in data set [1] was 6.45.
On to `CCS(=O)(=O)c1ccc(CNC(=O)c2ccc3c(c2)c2ccccc2n3CC2CC2)cc1`, for which the pIC50 in data set [1] is 7.09.
Still for that read-out and setting: for `CCS(=O)(=O)c1ccc(CNC(=O)c2ccc3c(c2)c2ccccc2n3C)cc1` the value was 6.25.
For the compound `CCn1c2ccc(Cl)cc2c2cc(C(=O)NCc3ccc(S(=O)(=O)CC)cc3)ccc21`, in data set [1], the pIC50 is 7.23. For the same compound, the inhibition at 0.3 µM in data set [2] amounted to 58.8%. Further, the CLint in data set [3] is 0.197 mL/min/g.
Consider `CCn1c2ccccc2c2cc(NC(=O)NCc3ccc(S(=O)(=O)CC)cc3)ccc21`, for which, in data set [1], the pIC50 was 4.79.
Turning to `CCn1c2ccccc2c2cc(C(=O)NCc3ccc(S(C)(=O)=O)cc3)ccc21`, the pIC50 in data set [1] is 5.96.

Source of the values: ChEMBL document CHEMBL4196040, “Discovery of carbazole carboxamides as novel RORγt inverse agonists” (Eur J Med Chem, 2018).
